# Screens as filed in PubChem.
# Most compounds without a hit are left out; they make up all but 6.5% or so of the library.
# tolC growth inh – blocks growth of E. coli BW25113 tolC mutant; OD615; growth inhibition, % at 10 µM (by protocol); 65,000 compounds, 2.2% hits;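 active = growth inhibition at or above a cutoff equal to the mean over every tested compound plus 3 SD, cut at about 60% in these data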;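 note: growth measured after 20 h incubation at 37 °C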
#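 Test system: tolC-deleted E. coli BW25113 | Medium: LB with kanamycin 50 µg/mL | Compound dosing: Single concentration, 10 µM final per compound | Schedule: 37 °C, 20 h exposure | Measured by: OD at 615 nm | Evaluation: Percent growth inhibition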
# PostGolgi ctrl – yeast control strain growth, post-Golgi counter-screen; efflux-deficient yeast background strain, growth absorbance A615, 16 h; inhibition, % at 10 µM; 98,000 compounds, 5% hits; AID 738
# PostGolgi yeast – growth inhibition of a yeast mutant, post-Golgi transport screen | inhibition, % at 10 µM | post-Golgi transport phenotypic cell assay | 98,000 compounds, 0.9% hits;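 note: yeast cells grown in 1536-well plates; yeast grown about 18 h at 30C before absorbance read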
# E coli WT exp – blocks growth of wild type E. coli BW25113. OD600 absorbance. growth inhibition, % at 100 µM. 98,000 compounds, 0.15% hits. AID 710;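 active = growth inhibition above about 50% at one test dose, limit read from the data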;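 note: growth measured after 20 h incubation at 37 °C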
# Pyk2 oligo antag – Pyk2 (human) oligomerization antagonism. AID 1347419. Q293 cells, Pyk2 FERM NanoBiT luminescence; stronger effect = lower value. Q14289. 99,000 compounds, 0.83% hits. z-score (the deposit names both 25 µM and 10 µM);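 active = Z-score of -3 or lower, scaled per plate to the spread of control and sample wells; inactive = z-score above -3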;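 note: negative z-score means lost luminescence so less FERM oligomerization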
# Target sequence (Q14289 whole entry, looked up): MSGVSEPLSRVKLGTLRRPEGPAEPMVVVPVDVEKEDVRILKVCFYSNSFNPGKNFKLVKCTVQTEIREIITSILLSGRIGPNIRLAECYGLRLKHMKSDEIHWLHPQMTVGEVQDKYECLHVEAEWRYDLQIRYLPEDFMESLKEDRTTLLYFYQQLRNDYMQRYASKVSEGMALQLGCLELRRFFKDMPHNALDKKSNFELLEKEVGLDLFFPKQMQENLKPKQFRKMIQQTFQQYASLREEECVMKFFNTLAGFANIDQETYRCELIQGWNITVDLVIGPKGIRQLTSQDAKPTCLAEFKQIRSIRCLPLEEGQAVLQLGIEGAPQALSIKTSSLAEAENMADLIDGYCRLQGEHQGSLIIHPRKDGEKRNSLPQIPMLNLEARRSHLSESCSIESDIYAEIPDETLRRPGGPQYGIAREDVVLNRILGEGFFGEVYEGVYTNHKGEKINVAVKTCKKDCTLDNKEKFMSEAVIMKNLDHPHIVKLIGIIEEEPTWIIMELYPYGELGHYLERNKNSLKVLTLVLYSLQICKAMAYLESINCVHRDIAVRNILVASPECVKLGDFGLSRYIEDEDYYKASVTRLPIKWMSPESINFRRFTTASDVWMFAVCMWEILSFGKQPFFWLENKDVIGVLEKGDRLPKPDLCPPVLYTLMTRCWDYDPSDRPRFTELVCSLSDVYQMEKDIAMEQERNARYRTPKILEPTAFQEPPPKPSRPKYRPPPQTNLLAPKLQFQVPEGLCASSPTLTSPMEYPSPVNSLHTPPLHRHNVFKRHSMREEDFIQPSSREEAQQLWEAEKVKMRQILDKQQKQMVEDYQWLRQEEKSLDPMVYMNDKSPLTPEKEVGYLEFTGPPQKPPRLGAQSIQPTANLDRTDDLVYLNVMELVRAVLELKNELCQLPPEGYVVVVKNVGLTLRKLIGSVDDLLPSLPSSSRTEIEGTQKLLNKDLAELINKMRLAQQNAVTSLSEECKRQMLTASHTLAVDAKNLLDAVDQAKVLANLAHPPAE
# Candida biofilm – kills Candida albicans biofilms; C. albicans biofilm + clotrimazole, Alamar Blue; inhibition, % at 6 µM; 85,000 compounds, 0.14% hits; AID 834;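 active = inhibition above 20%; inactive = inhibition below 20%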;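 note: preformed 24 hr biofilms exposed to compound for 48 hr; 0% = biofilm without compound and 100% = blank killed by clotrimazole plus chlorhexidine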
# * marks the source's active call; other numbers are inactive results; nt = no result shown. Cut-off read from the data, not from the text of the source, unless noted: active = inhibition above about 30%; inactive = the rest.
SMILES,tolC growth inh,PostGolgi ctrl,PostGolgi yeast,E coli WT exp,Pyk2 oligo antag,Candida biofilm
CCc1ccc2[nH]c(=O)c(CN(CCN(C)C)C(=O)Nc3ccccc3OC)cc2c1,-5.7,-1.2,4.2,6.0,-1.54,5.9
CCOC(=O)Cc1nnc2c(Nc3ccccc3F)nc3nonc3n12,79.4*,34.4*,-1.0,8.0,-0.22,5.4
Cc1ccc(S(=O)(=O)Nc2ccc(N3CCOCC3)cc2)cc1,nt,-2.9,-9.0,-7.0,0.95,1.9
O=C(Cn1nnc(-c2cccs2)n1)N1c2ccccc2Sc2ccc(C(F)(F)F)cc21,nt,nt,nt,nt,-0.31,-4.3
CSc1cccc(NC(=O)c2ccco2)c1,-10.8,-7.8,8.4,0.0,-0.23,9.8
COCCN(C(=O)COc1ccc(Cl)cc1)c1nnc(-c2cccnc2)s1,nt,nt,nt,nt,0.4,8.9
CCn1c(=O)c2c(n3cnnc13)-c1ccccc1CC21CCCCC1,12.8,56.3*,27.6,1.0,-1.06,8.8
CCOc1ccc(Br)cc1C1C(C(=O)OC)=C(N)Oc2cc(N(C)C)ccc21 (stereo not drawn),nt,31.4*,1.4,-15.0,-1.28,1.8
O=C1NC(=S)SC1=C1CCCCCC1,21.5,64.2*,8.0,-1.0,-0.03,10.3
COCCn1nnnc1C(C(C)C)N(Cc1ccccc1)Cc1cc2cc(OC)ccc2[nH]c1=O (stereo not drawn),76.2*,-2.4,-2.8,-2.0,-0.53,7.3
CC(C)Oc1ccc(C2CNC(=O)C2)cc1 (stereo not drawn),0.9,33.2*,-5.1,3.0,nt,2.0
CCOc1ccc(OCc2ccc(C(=O)OCc3ccccn3)o2)cc1,37.1,27.4,-4.0,-14.0,0.44,3.1
COC(=O)c1ccccc1NC(=O)CNc1cc(Cl)ccc1N1CCOCC1,23.7,34.5*,6.0,-2.0,0.53,0.1
COc1cc(/C=N/S(=O)(=O)CCc2ccccc2)cc(OC)c1O,nt,nt,nt,nt,0.37,nt
Cc1cc(N2CCN(c3ccccc3Cl)CC2)n2cc(-c3ccccc3)nc2n1,nt,34.0*,1.1,-6.0,-1.62,nt
CC(=O)N(C)c1ccc(OCC(O)Cn2c3ccc(Cl)cc3c3cc(Cl)ccc32)cc1 (stereo not drawn),nt,57.1*,73.2*,-5.0,-1.32,nt
CCOC(=O)N1CCC(N(C(=O)Nc2ccc(CC)cc2)C(C)CC)CC1 (stereo not drawn),-0.3,30.1*,-0.3,5.0,0.23,-3.4
CCOc1ccc(-c2nc(N)ncc2Oc2cccc(OC)c2)c(O)c1,nt,26.8,-0.2,-6.0,-3.24*,4.9
CCc1ccc(S(=O)(=O)Nc2ccc(-c3nc4cccnc4s3)cc2)s1,nt,-4.1,-2.2,-12.0,nt,7.0
COCCOc1cc(-n2ccnc2SC)c(Cl)cc1Cl,nt,10.7,5.0,-5.0,1.98,nt
COc1ccccc1/C=C1\SC(=S)N(Nc2nc(C)cc(C)n2)C1=O,nt,-0.3,8.0,-15.0,-3.76*,nt
CCOCC(=O)Nc1nc2c(s1)C(=O)CC(C)(C)C2,-8.1,-3.9,-1.9,3.0,nt,4.1
CCn1c(SCC(N)=O)nc2c(c1=O)C1(CCCC1)Cc1ccccc1-2,nt,50.4*,-10.0,8.0,-1.09,-0.2
O=c1c2ccccc2nc(SCc2cn3ccsc3n2)n1-c1ccccc1F,65.2*,7.6,4.2,-12.0,-3.48*,6.9
CCN1CCN(S(=O)(=O)c2cccs2)CC1,nt,-6.1,-1.9,1.0,-0.22,2.5
SMILES,tolC growth inh,PostGolgi ctrl,PostGolgi yeast,E coli WT exp,Pyk2 oligo antag,Candida biofilm
CCOc1cc(N2CCOCC2)c(OCC)cc1NC(=O)Cc1cccc(OC)c1,nt,3.3,-2.5,12.0,0.9,7.4
CC(=O)N(/N=C1\Sc2ccccc2C1=O)c1ccccc1C,nt,32.7*,6.9,3.0,-2.22,2.1
CC(C)CC(=O)Nc1ccccc1-c1nnn(CC(=O)N2CCc3ccccc3C2)n1,nt,0.6,2.2,-15.0,-0.42,3.5
N#Cc1cccc(-n2c(-c3ccccc3)nnc2-c2ccccc2)c1C#N,10.1,24.1,4.0,-8.0,-2.77,2.8
CC(C)(Cl)C1Cc2cc3ccc(=O)oc3cc2O1 (stereo not drawn),nt,7.2,-9.4,2.0,0.05,nt
Cc1cccc(NC(=O)C23CCC(C)(C2Br)C3(C)C)c1 (stereo not drawn),nt,22.2,-3.1,1.0,-1.14,nt
COC(=O)C(=Cc1ccc(OCc2ccc([N+](=O)[O-])cc2)c(OC)c1)C(=O)OC,nt,11.9,-4.6,-5.0,-2.2,nt
Cc1cc(C)n(-c2nnc(C)c(=O)[nH]2)n1,-12.8,2.1,3.1,-10.0,1.05,nt
COc1ccc(OCC(=O)N2CCN(c3nnc(-c4ccccc4)c4ccccc34)CC2)cc1,29.8,32.2*,-2.2,-11.0,-1.09,8.4
Cc1ccc(OCC(O)Cn2c3ccccc3c3ccccc32)cc1 (stereo not drawn),nt,40.6*,-0.8,-7.0,-0.37,nt
Cc1cccc(NC(=O)C2CCCN(S(=O)(=O)c3cccc4cccnc34)C2)c1 (stereo not drawn),25.4,19.0,-14.9,-5.0,nt,0.9
CC(CO)Nc1nc(SCc2ccccc2)nc2sc3c(c12)CCC3 (stereo not drawn),nt,49.7*,1.1,-15.0,-0.12,3.9
CC[C@@H](C(=O)n1nc(C)cc1C)[C@H](NS(=O)(=O)c1ccc(C)cc1)c1ccccc1,nt,5.0,0.8,-1.0,-0.71,nt
COc1ccc(CCN2C(=O)c3[nH]nc(-c4ccccc4O)c3C2c2ccccc2)cc1OC (stereo not drawn),-7.2,5.0,-1.4,-5.0,-3.11*,0.6
COc1ccc(/C=N/NC(=O)c2nc(-c3ccccc3)cc(-c3ccccc3)n2)cc1,nt,31.2*,8.5,-21.0,-2.44,nt
Cc1sc2nc(SCC(=O)c3cc(C)n(CC4CCCO4)c3C)n(C(C)C)c(=O)c2c1C (stereo not drawn),-1.1,30.4*,-3.9,-3.0,0.29,7.2
CCCC(=O)N(CCN(C(=O)CCC)c1ccccc1)c1ccccc1,nt,nt,nt,nt,-0.25,5.0
COc1ccc(C(=O)N2CCN(c3ccc(C)cc3C)CC2)cc1OC,27.8,26.4,-5.8,6.0,nt,5.9
CCOC(=O)C(C)N1N=C(/C=C/c2ccc(OC)cc2)CCC1=O (stereo not drawn),nt,29.9,8.2,-3.0,-0.14,nt
O/N=C(\c1ccc(Cl)cc1Cl)c1ncc(C(F)(F)F)cc1Cl,nt,59.2*,-0.2,5.0,-1.31,-1.2
Cc1nn(C(C)(C)C)c(OC(=O)c2ccco2)c1Sc1ccccc1,nt,35.5*,3.8,7.0,-0.52,6.5
Cc1ccc(/S(C)=N/S(=O)(=O)c2ccc(C)cc2)cc1 (stereo not drawn),nt,6.9,0.6,4.0,0.4,nt
c1ccc(CN2CCN(C(c3ccccc3)c3nnnn3Cc3ccccc3)CC2)cc1 (stereo not drawn),nt,nt,nt,nt,-1.82,5.7
CCOC(=O)c1c(C)n(C)c2ccc(OC(C)C(=O)OC)cc12 (stereo not drawn),18.0,31.8*,-3.9,1.0,0.96,1.6
Cc1cc(Br)ccc1NC(=O)CN1C(=O)C2C3CC(c4ccccc4)C(C3)C2C1=O (stereo not drawn),nt,53.3*,2.2,-10.0,-1.38,nt
SMILES,tolC growth inh,PostGolgi ctrl,PostGolgi yeast,E coli WT exp,Pyk2 oligo antag,Candida biofilm
O=C(Nc1ccon1)c1csc2c1CCCC2,-1.7,32.0*,17.4,1.0,-0.93,4.8
Cc1ccc(-c2nc3ccc(C(=O)O)cc3nc2-c2ccc(C)cc2)cc1,nt,16.8,-4.3,1.0,-3.28*,nt
O=C(N/N=C/c1ccc(OC(=O)c2ccccc2)cc1)c1ccc(CN2CCOCC2)cc1,nt,11.4,80.5*,-2.0,-0.09,nt
CCCS(=O)(=O)c1c(S(=O)(=O)CCC)c2cnccn2c1C(=O)c1ccc(Cl)cc1,nt,7.4,7.5,-4.0,-0.99,-4.2
CCn1c(N2CCN(C(=S)NCCc3ccccc3)CC2)nc2ccccc21,nt,31.4*,3.7,-14.0,-0.1,nt
CCN(CC)CCNC(=O)c1ccc(N2CCCCC2)c(NS(=O)(=O)c2ccc(C)cc2)c1,8.6,13.6,7.4,-1.0,-0.83,10.0
